# An excerpt weighted towards active compounds, which were near 2.5% of everything screened.
# mABHD4 FP: inhibitors of mouse ABHD4. 370,000 compounds, 0.54% hits. purified mABHD4, FP-Rh probe fluorescence polarization. AID 720543. Q8VD66. inhibition, % at 8.92 µM;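 active = inhibition exceeding the mean over every tested compound plus 3 SD, cut at about 30% in these data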;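 also: 0% = plate median of compound wells and 100% = S159A mutant with DMSO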
#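 Test system: mABHD4 protein; Read-out basis: % inhibition; Incubation: 45 min + 60 min at 25 °C; Repeats: single replicate; Technique: fluorescence polarization with parallel and perpendicular emission, 525/598 nm; Compound: 8.92 µM, single dose; Benchmarks: full inhibition S159A mutant plus DMSO, zero as sample-well median.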
# HTRA1 inhibitor: HTRA1 (human) protease inhibition; recombinant HTRA1, FP-rhodamine activity-based probe, fluorescence polarization; inhibition, % at 5.96 µM; 340,000 compounds, 0.5% hits; in the data active = inhibition above about 36%;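 also: 0% = enzyme with DMSO and 100% = wells lacking enzyme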
# Target sequence (Q92743 whole entry, looked up): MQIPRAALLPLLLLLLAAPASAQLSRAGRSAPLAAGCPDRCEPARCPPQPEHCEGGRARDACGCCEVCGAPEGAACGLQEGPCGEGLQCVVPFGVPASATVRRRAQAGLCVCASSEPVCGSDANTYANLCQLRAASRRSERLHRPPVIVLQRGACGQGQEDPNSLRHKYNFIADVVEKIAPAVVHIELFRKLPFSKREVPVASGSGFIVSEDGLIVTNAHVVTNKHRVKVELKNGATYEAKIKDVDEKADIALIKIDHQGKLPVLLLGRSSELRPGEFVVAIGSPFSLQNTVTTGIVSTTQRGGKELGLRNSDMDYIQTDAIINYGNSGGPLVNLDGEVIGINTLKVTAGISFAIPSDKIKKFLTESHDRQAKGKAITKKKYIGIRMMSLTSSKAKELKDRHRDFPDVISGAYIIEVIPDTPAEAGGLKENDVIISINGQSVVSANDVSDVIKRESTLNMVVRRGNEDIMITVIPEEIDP
# TCR CD3 inh: human TCR-CD3 binding inhibition. TAMRA-labeled TCR probe fluorescence, biochemical. inhibition, % at 9.4 µM. 360,000 compounds, 0.37% hits; in the data active = inhibition above about 19%;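 also: recombinant mutant TCR 2C K166C tagged with TAMRA read by polarization; 0% = receptor in buffer alone and 100% = receptor with positive control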
# SIAE inh: human SIAE inhibition, primary screen | Q9HAT2 | SIAE FP-Rh probe binding, fluorescence polarization | inhibition, % at 9.66 µM | 370,000 compounds, 0.69% hits;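 active = inhibition above a cutoff: mean of compounds within the control limits plus 3 SD of those, cut at about 17% in these data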;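 also: 0% = plate median of compound wells and 100% = probe without SIAE protein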
# PRMT1 inh: blocks human protein arginine methyltransferase 1 | Q99873 | recombinant PRMT1, activity-based probe fluorescence polarization | inhibition, % at 2.79 µM | 370,000 compounds, 1.3% hits | AID 652257;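 active = inhibition above about 21% made by adding two undisclosed values, limit read from the data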
# PRMT1 inh conf: confirmation of human PRMT1 inhibitors. 3,300 compounds, 42% hits. recombinant His-PRMT1, activity-based probe fluorescence polarization. shares compounds with PRMT1 inh. inhibition, % at 2.79 µM. AID 687036;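 active = mean inhibition across replicates above the hit cutoff derived for the earlier primary screen, cut at about 22% in these data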
# An asterisk follows results filed as active; . = no result shown.
SMILES,mABHD4 FP,HTRA1 inhibitor,TCR CD3 inh,SIAE inh,PRMT1 inh,PRMT1 inh conf
S=c1[nH]nc(-c2ccco2)n1/N=C/c1ccc(Cl)cc1,5,5,0,10,25*,20
COc1ccc(C2C(C(=O)c3cccs3)=C(O)C(=O)N2c2nncs2)cc1 (centres undefined),3,-1,2,4,75*,99*
COc1ccc(CN(CCN2CCOCC2)C(=O)c2cc(F)cc(F)c2)cc1OC,2,.,.,-4,-2,.
CC(C)NC(=O)Cn1c(SCC(=O)c2ccc(F)cc2)nc2ccccc21,6,-8,8,-1,62*,5
Cc1ccc(C2CC2c2n[nH]c(=S)n2-c2cccc(C)c2)cc1 (centres undefined),-14,-8,-4,5,26*,17
CC(C(=O)O)N1C(=O)C2C3CC(C2C1=O)C1C(c2ccccc2)c2sc(=O)[nH]c2SC31 (centres undefined),3,4,12,5,29*,21*
CCC(CO)Nc1cccc2c1S(=O)(=O)N(Cc1cn(Cc3cccc(C(F)(F)F)c3)nn1)Cc1ccccc1O2 (centres undefined),-22,.,.,-3,2,.
C=CCN1C(=O)[C@@H](CC(=O)N2CCN(C(=O)C3CC3)CC2)[C@]2(C(=O)OC)CCCCC=C12,5,.,.,3,0,.
c1ccc(C2Nc3cccc4cccc(c34)N2)cc1,23,5,-2,10,8,.
O=C(NCc1ccncc1)c1cccc(S(=O)(=O)Nc2ccc(SC(F)F)cc2)c1,-6,-5,2,-11,64*,56*
COC(=O)[C@H](C(C)C)N(Cc1cn(Cc2ccc(C)cc2)nn1)S(=O)(=O)c1ccc(F)cc1Br,-3,.,.,4,-7,.
CC(=O)NC(Cc1ccccc1)P(=O)(O)O (centres undefined),7,.,.,-2,-3,.
C#CC[N+](C)(C)CCCCCCCCCC,0,10,3,-2,1,.
Cc1cc(C)nc(N2CCC(C(=O)N(C)CCc3ccccn3)CC2)n1,-7,.,.,11,-9,.
CC(=O)Nc1ccc(NC2=CC(=O)c3ccccc3C2=O)cc1,3,5,6,2,-3,.
COc1ccc(S[C@]2(C(=O)N3CCN(C(C)=O)CC3)CC(=O)N(C(=O)C3CC3)[C@@H]2c2ccc(OC)cc2)cc1,3,.,.,1,53*,44*
COC(=O)COc1ccc2c(c1)O/C(=C\c1ccco1)C2=O,15,18,-1,1,31*,1
N#Cc1c(SCC(=O)Nc2ccccc2C(F)(F)F)sc2c(O)cc(=O)[nH]c12,-28,-21,10,-7,31*,5
O=C1CC(Sc2nnnn2-c2ccccc2)C(=O)N1c1cccc(Cl)c1 (centres undefined),2,-2,-4,-4,74*,79*
CCCOc1ccc(-c2c(=O)n(O)c3ccccc3[n+]2[O-])cc1,7,-1,1,11,32*,5
COc1ccc(OC)c(-c2cc(C3CCN(c4cc(Cl)nc(N)n4)CC3)[nH]n2)c1,-5,-36,-3,-2,40*,-1
Cc1ccc(O)c(/C=N/NC(=O)c2[nH]ncc2Br)c1,-1,2,13,1,-1,.
Cc1ccc(-n2ccnc(SCC(=O)NCCc3ccccc3)c2=O)cc1F,5,-5,-7,-5,59*,42*
O=C(O)c1ccc(-n2c(-c3cc(-c4ccco4)[nH]n3)n[nH]c2=S)cc1,25,5,17,-4,49*,13
COC(=O)c1cc2c(c3c4cc(F)ccc4n(S(=O)(=O)c4ccc(C)cc4)c13)C(=O)N(Cc1ccc(C(F)(F)F)cc1)C2,8,.,4,-7,0,.
SMILES,mABHD4 FP,HTRA1 inhibitor,TCR CD3 inh,SIAE inh,PRMT1 inh,PRMT1 inh conf
COc1ccc(C2C(C(=O)Nc3ccc(C)c(C)c3)CCC(=O)N2c2ccc(OC)cc2)cc1 (centres undefined),-2,.,.,4,-2,.
O=C(Nc1ccccc1C(=O)NC(Cc1c[nH]c2ccccc12)C(=O)O)c1ccccc1 (centres undefined),2,-5,0,-1,-1,.
Cc1ccc(N2C(=O)C3C4C=CC(CNC(=S)Nc5ccc(Cl)cc5)(O4)C3C2=O)cc1 (centres undefined),-2,-38,-3,-6,85*,29*
C=CCN(C(=O)[C@@H](CCCC)[C@@H](O)c1ccc(C(C)=O)cc1)c1ccccc1,9,.,.,0,-3,.
CC(=O)Nc1ccc(C2=NNC(=Nc3ccc(S(=O)(=O)N4CCOCC4)cc3)SC2)cc1,-30,1,-7,-25,60*,86*
FC(F)(F)c1ccccc1NC(=S)OCCN1CCCC12CCC(c1ccccc1)CC2 (centres undefined),10,.,.,2,42*,25*
CCCC1CCC2(CCC(=O)N2CCC#N)CC1 (centres undefined),9,.,.,-7,-2,.
Cc1ccc(SC(CC(=O)c2ccc(F)cc2)C(=O)O)cc1 (centres undefined),-3,2,1,8,82*,79*
O=C(NC1CCC1)c1ccc(C#Cc2cccc(F)c2)cn1,-8,.,.,2,2,.
COc1cccc(-n2c(-c3cccc(S(=O)(=O)N(C)C)c3)n[nH]c2=S)c1,0,-1,3,1,-3,.
COc1ccc(C[N+]2=C(N)NC3=C(C)Cn4c(=O)n(-c5ccccc5)c(=O)n4C3C2)c(OC)c1 (centres undefined),7,.,.,1,3,.
O=C(O)c1ccc(-c2cccc([N+](=O)[O-])c2)o1,3,-4,-3,-3,2,.
COc1ccc(-n2c(COc3ccc(Cl)cc3)nnc2SCC(=O)Nc2ccc3c(c2)OCO3)cc1,-4,.,.,3,1,.
CN(Cc1c(F)cccc1Cl)C(=O)c1ccc(NC(=O)CC2SC(N3CCCC3)=NC2=O)cc1 (centres undefined),-1,-3,8,0,101*,2
O=C(CSc1nc2nc(-c3cccs3)cc(C(F)(F)F)c2c(=O)[nH]1)C(F)(F)F,-2,-6,2,4,58*,84*
CN(C)CCCn1c2c3ccccc3ccc2c2oc(=O)c3ccccc3c21,15,-2,0,-15,29*,1
COc1ccc2nc(N3C(=O)C(O)=C(C(=O)c4ccco4)C3c3ccc(C)o3)sc2c1 (centres undefined),23,2,-8,-3,34*,14
COc1cccc(NC(=O)Nc2nc3ncccn3c2-c2ccc(F)c(F)c2)c1,-4,.,.,4,-2,.
Cc1cc(C(=O)c2ccccc2)cc(C)c1O,-3,35,0,-2,-2,.
CCN(CCNC(=O)[C@H]1C=C(OC)C(=O)C[C@H](c2ccccc2)[C@H]1C)C(C)=O,0,.,.,3,-1,.
Nc1[nH]c(C(=O)c2ccccc2)c(-c2ccc(Cl)c(F)c2)c1C(=O)c1c[nH]c2ccccc12,5,.,-6,0,3,.
CC(=O)Nc1ccc(S(=O)(=O)N[C@@H](C)C(=O)N2CCN(c3ccccn3)CC2)cc1,-7,4,2,2,38*,23*
